What was measured:
Type in all cases: functional
Mus musculus [1] = assay: Compound was evaluated for anticonvulsant activity by maximal electroshock assay(MES) in mice after ip administration; 8-16
Procedure, shortened: (§1)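 Male Hilltop ICR-derived mice (19-30 g), groups of 8-10, dosed ip with compound or aqueous vehicle. After 15 min pretreatment, a transcorneal 60-Hz, 50 mA shock was given for 0.2 s. Just before the shock, each mouse was tested on a horizontal wire (10 s). Quantal data were analysed by Litchfield-Wilcoxon to give ED50 with 95% confidence limits.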

Mus musculus [2] = assay: Protective index is defined as ND50 (i.p.) divided by MES ED50(i.p.)
Procedure, shortened: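 Ratio of ND50 from the wire traction test to MES ED50, both measured by the same route (ip or oral) in the same animals. Quantal dose-response data for each were evaluated by Litchfield-Wilcoxon.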

Mus musculus [3] = assay: Dose of compound causing a neurological deficit in 50% of mice after ip administration; 19-38
Procedure, shortened: (§2)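 Traction test in male Hilltop ICR-derived mice (19-30 g, groups of 8-10) just before electroshock, 15 min after ip or 30 min after oral dosing. Mice placed on a 16-gauge, 65-cm copper wire 40 cm above the table; deficit scored as failure to stay on for 10 s. ND50 with 95% limits by Litchfield-Wilcoxon.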

Mus musculus [4] = assay: Compound was evaluated for anticonvulsant activity by maximal electroshock assay(MES) in mice after ip administration; 8-17; procedure, shortened: as §1
Mus musculus [5] = assay: Dose of compound causing a neurological deficit in 50% of mice after ip administration; 45-89; procedure, shortened: as §2

| SMILES | ED50 (Mus musculus [1]) | PI (Mus musculus [2]) | ND50 (Mus musculus [3]) | ED50 (Mus musculus [4]) | ND50 (Mus musculus [5]) |
| --- | --- | --- | --- | --- | --- |
| CCOC(Cn1ccnc1)c1ccc2ccccc2c1 (stereo unspecified) | 11 mg/kg | 2.5 | 27 mg/kg |  |  |
| Cl.OC(CCn1ccnc1)c1ccc2ccccc2c1 (stereo unspecified) |  | 4.9 |  | 13 mg/kg | 64 mg/kg |
